What all share (conditions): read-out: IZ
Assay [1] has as its system Bacillus thuringiensis. Nature of the assay: Antimicrobial activity Bacillus thuringiensis at 0.15 mg/mL after 24 hrs by agar diffusion technique. It is filed as functional. Summed up:
(§1)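 Agar diffusion on nutrient agar. Test solutions were 0.15 mg/mL in DMSO, and DMSO alone was the blank. Plates were seeded with the bacterial culture and incubated 24 h at 30 °C. The read-out was the diameter of the inhibition zone in mm.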
(In general: In agar diffusion tests the substance spreads into inoculated agar from a disc or well.)

The subject of assay [2] is Klebsiella pneumoniae. Nature of the assay: Antimicrobial activity Klebsiella pneumoniae at 0.15 mg/mL after 24 hrs by agar diffusion technique. Format: functional. Summed up:
as §1

In assay [3] the test system is Botrytis fabae. Put plainly: Antimicrobial activity Botrytis fabae at 0.15 mg/mL after 72 hrs by agar diffusion technique.
Assay [4] concerns Fusarium oxysporum. Nature of the assay: Antimicrobial activity Fusarium oxysporum at 0.15 mg/mL after 72 hrs by agar diffusion technique.
For assay [5], the system named is Bacillus thuringiensis. Put plainly: Antimicrobial activity Bacillus thuringiensis at 25 ug/mL after 24 hrs by agar diffusion technique. Format: functional.
In assay [6] the test system is Klebsiella pneumoniae. Nature of the assay: Antimicrobial activity Klebsiella pneumoniae at 25 ug/mL after 24 hrs by agar diffusion technique. Format: functional.
Assay [7] deals with Botrytis fabae. Nature of the assay: Antimicrobial activity Botrytis fabae at 25 ug/mL after 72 hrs by agar diffusion technique.
The subject of assay [8] is Fusarium oxysporum. Nature of the assay: Antimicrobial activity Fusarium oxysporum at 25 ug/mL after 72 hrs by agar diffusion technique.

Turning to `Cc1c(NC(=O)c2cc3ccccc3oc2=N)c(=O)n(-c2ccccc2)n1C`, the zone of inhibition at 150 µg/mL in the assay with Bacillus thuringiensis [1] is 24 mm; with Klebsiella pneumoniae [2], 22 mm; in the assay with Botrytis fabae [3], 18 mm; with Fusarium oxysporum [4], 18 mm.

For `Cc1c(NC(=O)c2c(Nc3ccccc3)n[nH]c2/N=C\N(C)C)c(=O)n(-c2ccccc2)n1C`, the zone of inhibition at 150 µg/mL in the assay with Bacillus thuringiensis [1] is 27 mm; in the assay with Klebsiella pneumoniae [2] it was 24 mm; in the assay with Botrytis fabae [3], 25 mm; with Fusarium oxysporum [4], 21 mm.

As for `Cc1c(NC(=O)c2c(Nc3ccccc3)n[nH]c2N)c(=O)n(-c2ccccc2)n1C`, the zone of inhibition at 150 µg/mL worked out at 15 mm with Bacillus thuringiensis [1], 12 mm with Klebsiella pneumoniae [2], 16 mm with Botrytis fabae [3] and 12 mm with Fusarium oxysporum [4].

As to `Cc1cc(C)c2c(N/N=C(\C#N)C(=O)Nc3c(C)n(C)n(-c4ccccc4)c3=O)n[nH]c2n1`, the zone of inhibition at 150 µg/mL in the assay with Bacillus thuringiensis [1] was found to be 16 mm; in the assay with Klebsiella pneumoniae [2], 19 mm; with Botrytis fabae [3], 16 mm; in the assay on Fusarium oxysporum [4], 16 mm.

Turning to `Cc1cc(O)n2nc(Nc3ccccc3)c(C(=O)Nc3c(C)n(C)n(-c4ccccc4)c3=O)c2n1`, the zone of inhibition at 150 µg/mL amounted to 20 mm with Bacillus thuringiensis [1], 24 mm in the assay with Klebsiella pneumoniae [2], 27 mm with Botrytis fabae [3] and 25 mm in the assay with Fusarium oxysporum [4].

Take `Cc1cc(C)n2nc(Nc3ccccc3)c(C(=O)Nc3c(C)n(C)n(-c4ccccc4)c3=O)c2n1`: the zone of inhibition at 150 µg/mL in the assay with Bacillus thuringiensis [1] came out at 21 mm; with Klebsiella pneumoniae [2] it was 28 mm; in the assay with Botrytis fabae [3], 24 mm; with Fusarium oxysporum [4], 25 mm.

As for `Cc1c(NC(=O)CC#N)c(=O)n(-c2ccccc2)n1C`, the zone of inhibition at 150 µg/mL was 12 mm with Bacillus thuringiensis [1], 13 mm in the assay on Klebsiella pneumoniae [2], 10 mm in the assay on Botrytis fabae [3] and 12 mm in the assay on Fusarium oxysporum [4].

As to `Cc1c(-n2nnc3[nH]nc(Nc4ccccc4)c3c2=O)c(=O)n(-c2ccccc2)n1C`, the zone of inhibition at 150 µg/mL stood at 22 mm in the assay with Bacillus thuringiensis [1], 22 mm with Klebsiella pneumoniae [2], 26 mm in the assay on Botrytis fabae [3] and 22 mm in the assay on Fusarium oxysporum [4].

Take `Cc1c(NC(=O)c2sc(=S)n(-c3ccccc3)c2N)c(=O)n(-c2ccccc2)n1C`: the zone of inhibition at 150 µg/mL is 12 mm in the assay on Bacillus thuringiensis [1], 12 mm in the assay on Klebsiella pneumoniae [2], 13 mm with Botrytis fabae [3] and 13 mm in the assay on Fusarium oxysporum [4].

As to `Cc1cc(C)n(-c2c(C)n(C)n(-c3ccccc3)c2=O)c(=O)c1C#N`, the zone of inhibition at 150 µg/mL in the assay on Bacillus thuringiensis [1] turned out to be 10 mm; in the assay with Klebsiella pneumoniae [2] it was 13 mm; in the assay on Botrytis fabae [3], 12 mm; with Fusarium oxysporum [4] it was 12 mm.

For the compound `CC1(C)S[C@@H]2[C@H](NC(=O)[C@H](N)c3ccccc3)C(=O)N2[C@H]1C(=O)O` [AMPICILLIN], the zone of inhibition at 25 µg/mL in the assay with Bacillus thuringiensis [5] was 18 mm; with Klebsiella pneumoniae [6] it was 19 mm; in the assay on Botrytis fabae [7] it was 17 mm; in the assay with Fusarium oxysporum [8] it was 15 mm.

Regarding `Cc1c(-n2cnc3[nH]nc(Nc4ccccc4)c3c2=O)c(=O)n(-c2ccccc2)n1C`, the zone of inhibition at 150 µg/mL in the assay with Bacillus thuringiensis [1] worked out at 28 mm; with Klebsiella pneumoniae [2] it was 29 mm; with Botrytis fabae [3] it was 27 mm; in the assay with Fusarium oxysporum [4], 25 mm.

In the case of `O=C(N[C@H](CO)[C@H](O)c1ccc([N+](=O)[O-])cc1)C(Cl)Cl` [CHLORAMPHENICOL], the zone of inhibition at 25 µg/mL in the assay with Bacillus thuringiensis [5] is 23 mm; in the assay on Klebsiella pneumoniae [6], 20 mm; with Botrytis fabae [7], 16 mm; with Fusarium oxysporum [8], 15 mm.

As to `Cc1cc(C)c2c(n1)[nH]n1c(=N)c(C(=O)Nc3c(C)n(C)n(-c4ccccc4)c3=O)nnc21`, the zone of inhibition at 150 µg/mL in the assay on Bacillus thuringiensis [1] stood at 13 mm; with Klebsiella pneumoniae [2] it was 14 mm; with Botrytis fabae [3], 13 mm; with Fusarium oxysporum [4], 14 mm.

Consider `OC(Cn1cncn1)(Cn1cncn1)c1ccc(F)cc1F` [FLUCONAZOLE], for which the zone of inhibition at 25 µg/mL in the assay with Botrytis fabae [7] stood at 22 mm; with Fusarium oxysporum [8], 16 mm.

(Values after ChEMBL document CHEMBL1158180, “Synthesis and antimicrobial activity of some new heterocycles incorporating antipyrine moiety” (2008).)
